The source of these data is article PMC3224553 (Bioorganic & medicinal chemistry letters, 2011).

Molecules are shown by their SMILES. A value given as a limit tells only on which side of the number the result lay.

Series [1] is described as follows: in vitro microsomal stability, human liver microsomes. In kind it is in vitro ADME.
A short description of series [2]: in vitro microsomal stability, mouse liver microsomes. In kind it is in vitro ADME. On the technique in general: Liver microsomes are a subcellular fraction often used to study metabolism.
For a further series, the system named is Caco-2. Put plainly: Caco-2 permeability. The class given is in vitro ADME. On the technique in general: Caco-2 cells form a polarised layer with tight junctions and transporters.
Another series can be described thus: Caco-2 permeability. In kind it is in vitro ADME. The conditions noted are these: human, Caco-2, Caco-2 Permeability Efflux Ratio.
The next series has as its target hPK M2 (Homo sapiens, UniProt P14618). Put plainly: luminescent pyruvate kinase-luciferase coupled assay. The class given is biochemical. The conditions noted are these: for AC50: hPK M2 AC50, average from three separate experiments. Put shortly:
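Human PKM2 activity is read by luminescence in a pyruvate kinase–luciferase coupled format. AC50 values are the average of three separate experiments. Maximum response is the % activation at 57 μM of test compound, normalized as described in the supporting information.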

Sequence of hPK M2 (P14618 whole entry): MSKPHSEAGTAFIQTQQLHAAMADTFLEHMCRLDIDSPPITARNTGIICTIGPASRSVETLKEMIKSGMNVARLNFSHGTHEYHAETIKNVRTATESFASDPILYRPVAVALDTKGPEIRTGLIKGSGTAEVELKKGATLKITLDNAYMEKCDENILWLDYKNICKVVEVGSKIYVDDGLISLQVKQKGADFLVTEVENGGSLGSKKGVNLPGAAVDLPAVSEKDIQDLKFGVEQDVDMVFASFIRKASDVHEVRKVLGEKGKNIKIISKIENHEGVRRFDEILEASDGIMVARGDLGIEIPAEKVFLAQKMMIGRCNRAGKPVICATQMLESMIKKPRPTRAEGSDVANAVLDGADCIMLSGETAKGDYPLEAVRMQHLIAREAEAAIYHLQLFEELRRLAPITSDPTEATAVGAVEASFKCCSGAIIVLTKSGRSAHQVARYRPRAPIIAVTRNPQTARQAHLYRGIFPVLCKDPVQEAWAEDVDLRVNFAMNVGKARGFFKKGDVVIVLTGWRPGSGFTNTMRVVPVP

By half-life is commonly meant the time needed for the level to fall by half in the phase considered. The term efflux ratio denotes a quotient of directional permeabilities that is used to spot active efflux. On to `Cc1ccc(NS(=O)(=O)c2ccc3c(c2)CCC(=O)N3)cc1C` [Compound 3], for which, in series [1], the half-life is less than 20 min. Further, in series [2], the half-life was less than 20 min. In addition, in the series with Caco-2, the “Caco-2 Permeability Papp (A–B)” value is 14.9 10^−6, cm/s and the “Caco-2 Permeability Papp (B–A)” value is given as 12.21 10^−6, cm/s. For the same molecule, the efflux ratio in “Caco-2 permeability” was less than 1.
The term AC50 denotes the midpoint of the concentration-response curve, whichever way the signal moves. As for `Cc1ccc(NS(=O)(=O)c2cccc(C(=O)O)c2)cc1C` [Compound 5], the half-maximal activity concentration (AC50) at hPK M2 was greater than 20 µM.
`Cc1ccc(NS(=O)(=O)c2ccc(F)cc2)cc1C` [Compound 6] displayed an AC50 at hPK M2 greater than 20 µM.
`Cc1ccc(NS(=O)(=O)c2ccc3ccccc3c2)cc1C` [Compound 7] returned an AC50 at hPK M2 of 18.4 µM.
On hPK M2, `Cc1ccc(NS(=O)(=O)c2cccc(Cl)c2)cc1C` [Compound 8] registered an AC50 of 18.3 µM.
`COc1ccc(S(=O)(=O)Nc2ccc(C)c(C)c2)cc1` [Compound 9] came in with an AC50 on hPK M2 of 17.3 µM.
For the molecule `Cc1ccc(NS(=O)(=O)c2ccc3c(c2)CCC(C)(C)O3)cc1C` [Compound 10], the AC50 on hPK M2 is 10 µM.
Take `Cc1ccc(NS(=O)(=O)c2ccc3c(c2)NC(=O)CO3)cc1C` [Compound 11]: the AC50 on hPK M2 came out at 13.4 µM.
Same read-out and setting: the figure for `Cc1ccc(NS(=O)(=O)c2ccc3[nH]c(=O)[nH]c3c2)cc1C` [Compound 12] is greater than 20 µM; for `CC(=O)Nc1cccc(S(=O)(=O)Nc2ccc(C)c(C)c2)c1` [Compound 13] it is 13.1 µM; for `CC(=O)N1CCCc2cc(S(=O)(=O)Nc3ccc(C)c(C)c3)ccc21` [Compound 14] it is 9 µM.
Same read-out and setting: as for `Cc1ccc(NS(=O)(=O)c2ccc3c(c2)CC(=O)N3)cc1C` [Compound 15], the figure is 8.3 µM.
`Cc1ccc(NS(=O)(=O)c2ccc3c(c2)CCCC(=O)N3)cc1C` [Compound 16] came in with an AC50 at hPK M2 of 7.1 µM.
Take `CC(=O)Nc1ccc(S(=O)(=O)Nc2ccc(C)c(C)c2)cc1` [Compound 17]: the activity at hPK M2 was half-maximal at 6.9 µM (AC50).
`Cc1ccc(NS(=O)(=O)c2ccc3c(c2)oc(=O)n3C)cc1C` [Compound 18] gave an AC50 at hPK M2 of 4.3 µM.
On the same count and under the same terms, as for `Cc1ccc(NS(=O)(=O)c2ccc3c(c2)N(C)CCO3)cc1C` [Compound 19], the figure is 6 µM; as for `Cc1ccc(NS(=O)(=O)c2ccc(N3CCCC3=O)cc2)cc1C` [Compound 20], 0.94 µM; as for `Cc1ccc(NS(=O)(=O)c2ccc3c(c2)CC(=O)N3C)cc1C` [Compound 21], 2.3 µM.
On to `CC(=O)N1CCc2cc(S(=O)(=O)Nc3ccc(C)c(C)c3)ccc21` [Compound 22], for which, on hPK M2, half-maximal activity (AC50) was put at 1.5 µM.
As for `Cc1ccc(NS(=O)(=O)c2cc3c(cc2N(C)C)NC(=O)CC3)cc1C` [Compound 52], the half-life in series [1] and in series [2] was less than 25 min each time. In addition, on hPK M2, the “PKM2 activation, result in words” value is listed as “retained activity”.
Turning to `CNc1cc2c(cc1S(=O)(=O)Nc1ccc(C)c(C)c1)CCC(=O)N2` [Compound 54], the half-life in series [1] and in series [2] was less than 25 min each time. Moreover, the “PKM2 activation, result in words” value on hPK M2 was “retained activity”.
In the case of `Cc1ccc(NS(=O)(=O)c2cc3c(cc2N2CCC(N(C)C)C2)NC(=O)CC3)cc1C` (stereo not shown) [Compound 56], on hPK M2, the “PKM2 activation, result in words” value was “loss of activity”.
On the same count and under the same terms, as for `Cc1ccc(NS(=O)(=O)c2cc3c(cc2N2CCCCC2)NC(=O)CC3)cc1C` [Compound 57], the entry is “loss of activity”.
Consider `Cc1ccc(NS(=O)(=O)c2cc3c(cc2N[C@@H](C)CO)NC(=O)CC3)cc1C` [Compound 63], for which the “fold more potent than its enantiomer” value at hPK M2 ((S)- vs (R)-alaninol derivative) is recorded as 4 fold.
As to `Cc1ccc(NS(=O)(=O)c2cc3c(cc2F)NC(=O)CC3)cc1Cl` [Compound 64], in the series with Caco-2, the “Caco-2 Permeability Papp (A–B)” value is 6.22 10^−6, cm/s and the “Caco-2 Permeability Papp (B–A)” value is 6.24 10^−6, cm/s. The efflux ratio in “Caco-2 permeability” is no more than 1.
Turning to `O=C1CCc2cc(S(=O)(=O)Nc3ccc(F)c(Cl)c3)c(F)cc2N1` [Compound 66], in the series on Caco-2, the “Caco-2 Permeability Papp (A–B)” value was 9.38 10^−6, cm/s and the “Caco-2 Permeability Papp (B–A)” value is on record as 7.91 10^−6, cm/s. Moreover, in the series “Caco-2 permeability”, the efflux ratio was no more than 1.
For `Cc1ccc(NS(=O)(=O)c2cc3c(cc2N[C@@H](C)CO)NC(=O)CC3)cc1Cl` [Compound 68], in the series with Caco-2, the “Caco-2 Permeability Papp (A–B)” value is 1.13 10^−6, cm/s and the “Caco-2 Permeability Papp (B–A)” value was 11.9 10^−6, cm/s.
Consider `C[C@@H](CO)Nc1cc2c(cc1S(=O)(=O)Nc1ccc(F)c(Cl)c1)CCC(=O)N2` [Compound 69], for which, in the series with Caco-2, the “Caco-2 Permeability Papp (A–B)” value was 1.61 10^−6, cm/s and the “Caco-2 Permeability Papp (B–A)” value is on record as 17.52 10^−6, cm/s.
As for `Cc1ccc(NS(=O)(=O)c2cc(Br)cc3c2NC(=O)CC3)cc1C` [Compound 74b], the “PKM2 activation, result in words” value on hPK M2 is on record as “no activity”.
Turning to `Cc1ccc(NS(=O)(=O)c2cc(Br)cc3c2NC(=O)CC3)cc1Cl` [Compound 75b], the “PKM2 activation, result in words” value on hPK M2 is given as “no activity”.
In the case of `Cc1ccc(NS(=O)(=O)c2cc(N[C@@H](C)CO)cc3c2NC(=O)CC3)cc1C` [Compound 76b], the “PKM2 activation, result in words” value at hPK M2 is “inactive”.
Consider `Cc1ccc(NS(=O)(=O)c2cc(N[C@@H](C)CO)cc3c2NC(=O)CC3)cc1Cl` [Compound 77b], for which, on hPK M2, the “PKM2 activation, result in words” value is “inactive”.
